# miR122 inh – inhibitors of miR-122 in Huh7 cells; Huh7 miR-122 Renilla luciferase sensor, 48 h; neutral wells = 0, positive control = 100; activation (reporter increase), % at 12.5 µM; hit rate 0.3% among 340,000; AID 602342;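 active = mean replicate activation score at least 90 and every replicate individually at or above 90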;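 also: higher luciferase means less miR-122 activity so hits act as miR-122 inhibitors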
# FN deposition inh – fibronectin deposition inhibition. inhibition, % at 12.6 µM. hit rate 0.086% among 350,000. AID 743247. AH1F fibroblasts, Alexa488-fibronectin deposition fluorescence, overnight;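 active = mean inhibition across replicates of 30% or more, regardless of how many single replicates reach that level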;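 also: positive control wells lacked labelled fibronectin entirely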
#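 Measured by – fluorescence 485/525 nm · System – AH1F fibroblast monolayer, labelled fibronectin deposition · Amount – 10000 cells per well · Buffer or medium – serum-reduced DMEM (2% serum) · Doses – single dose, pinned · Also added – fluorescent fibronectin at 24 nM final · Schedule – 1 h cell attachment, overnight exposure to compound and label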
# Vif imaging – blocks HIV Vif function | HEK293T cells, Vif self-association by quenched fluorescence, imaging, 24 h | inhibition, % at 7.49 µM | hit rate 0.35% among 340,000 | AID 602346; in the data active = inhibition above about 50%, passing the limit was not always enough
# rRNA inh HTS – inhibitors of bacterial rRNA selective over humanized ribosomes. hit rate 1.6% among 350,000. AID 720706. E. coli WT GFP vs humanized-ribosome RFP mutants, fluorescence, 24 h; hits give low values; DMSO median 0, no signal -100. GFP signal change (wild-type ribosome), % (no concentration beside the values);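 active = significant combined selectivity score with lowered wild-type GFP, culture density cut under 30%, mutant RFP and density less affected; inactive = any of these conditions unmet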
# HIV Env fusion – blocks HIV Env-driven cell-cell fusion. HeLa-JRFL Env/CEM21 cell fusion, luciferase. inhibition, % at 12.3 µM. hit rate 1.1% among 360,000. AID 651610;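 active = mean replicate inhibition score of at least 50 and every replicate individually at or above 50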;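 also: 0% = plate neutral controls and 100% = maraviroc near 300 nM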
# S100A4 inh HTS – S100A4-myosin IIA interaction inhibition | hit rate 0.14% among 360,000 | S100A4/TAMRA-MyoIIA peptide fluorescence polarization | P26447 | inhibition, % at 10.7 µM;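 active = mean inhibition of at least 70% across replicates, with every replicate also reaching that level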
# Target sequence (P26447 whole entry, looked up): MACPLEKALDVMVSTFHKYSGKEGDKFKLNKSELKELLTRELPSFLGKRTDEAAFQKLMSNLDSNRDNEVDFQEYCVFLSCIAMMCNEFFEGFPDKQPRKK
#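 assay system = human S100A4 monomer with TAMRA-labelled myosin IIA peptide | also added = labelled myosin peptide probe, 5 nM | incubation = 5 min between mix addition and reading | control set = DMSO and TFP controls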
# Numbers without * were called inactive; ? = inconclusive; . = no result shown; [ ] = another dose, or the depositor's remark. Hits are enriched below; roughly 2.6% of the tested compounds scored in any of these assays.
SMILES,miR122 inh,FN deposition inh,Vif imaging,rRNA inh HTS,HIV Env fusion,S100A4 inh HTS
C[C@@H]1CN([C@@H](C)CO)C(=O)c2cc(NS(=O)(=O)c3ccccc3)ccc2O[C@@H](C)CCCCO[C@@H]1CN(C)S(=O)(=O)c1ccc(Cl)cc1,.,-2,.,-2,.,31
O=[N+]([O-])c1cccc(NC(=S)Nc2nc(-c3ccccc3Cl)cs2)c1,.,.,-32,-7,97*,3
O=C(c1ccccc1)N(Cc1ccccc1)c1ccccn1,1,.,0,.,-262,.
C[C@@H]1CN([C@H](C)CO)C(=O)c2cccc(NC(=O)c3ccncc3)c2O[C@H]1CN(C)Cc1ccc(C(F)(F)F)cc1,69[16.7 µM],5,.,-13,16[16.7 µM],-10
CN1c2ccc(-c3ccccc3)cc2[C@H]2[C@H](CCN2S(=O)(=O)c2ccccc2F)[C@H]1CO,?,2,.,0,.,-8
O=C(Nc1cccc(Cl)c1)Nc1nnc(-c2ccncc2)s1,.,-8,-5,-31,57*,-7
C[C@H]1NC(=O)[C@@]2(C)[C@H](c3ccccc3)[C@H]3COc4ccccc4[C@@H]3N2C1=O,-3,-8,0,-2,92*,4
COc1ccc2nc(C)cc(NCc3ccc(F)cc3)c2c1,-6,-10,91*,18,-40,-51
COc1ccc(C=CC(=O)c2ccc3cc(OC)c(OC)cc3c2)cc1OC,-5,6,.,-11,13,5
CCS(=O)(=O)Nc1cccc(C2=NN(S(C)(=O)=O)C(c3cccs3)C2)c1 (stereo unspecified),3,8,-5,-4,4,-46
O=C(Cc1ccccc1)NNC(=O)Nc1cccc(Cl)c1,8,-36,5,.,?,.
COc1cccc2sc(N(CCN(C)C)C(=O)c3ccc4c(c3)CCCC4)nc12,.,-3,.,-30*,5,21
Cc1ccc(S(=O)(=O)Nc2ccccc2-c2ccccc2)cc1,161*,10,27,.,41,.
COc1ccc(-c2ccc3c(c2)[C@H]2[C@H](CCN2C(=O)c2cnccn2)[C@H](CO)N3)cc1,2[16.7 µM],2,.,-4,.,-3
CCOc1ccc2[nH]c3c(N4CCN(C(=O)c5ccco5)CC4)ncnc3c2c1,2,5,-8,-36*,25,-21
CCC(=O)Nc1ccc2c(c1)C(=O)N(C)[C@H]1CC[C@H](CC(=O)NC3CCCC3)O[C@H]1CO2,3[16.7 µM],-12,.,1,57*[16.7 µM],-8
O=C(NCCSCc1ccco1)Nc1cc(Cl)cc(Cl)c1,.,-10,-6,-51*,18,17
CCOc1ccc(S(=O)(=O)/N=C(/Nc2ccc(C)c(S(=O)(=O)N3CCOCC3)c2)c2ccccc2)cc1,107*,4,-4,-4,.,-7
CCOC(=O)[C@H]1[C@H]2COc3ccc(Br)cc3[C@@H]2N2C(=O)N(c3ccccc3)C(=O)[C@@]12C,0,1,10,7,-31,-1
C/C=C/c1ccc([C@@H]2[C@H](CO)N(C(C)=O)C23CN(S(C)(=O)=O)C3)cc1,.,.,.,6,.,4
CN(C)N1C(=O)CC(N2CCCCC2)C1=O (stereo unspecified),-4,-2,-1,-31*,2,0
C[C@H](CO)N1C[C@H](C)[C@H](CN(C)C(=O)Nc2ccc(C(F)(F)F)cc2)Oc2c(NS(=O)(=O)c3ccc(F)cc3)cccc2C1=O,37[16.7 µM],.,.,-1,57*[16.7 µM],4
CSc1ccc(NC(=O)Nc2cccn(Cc3ccccc3)c2=O)cc1,.,1,-15,-30*,3,-4
CC(=O)Nc1ccc(C(=O)CSc2nnc(-c3ccccc3F)n2CCc2ccccc2)cc1,.,1,-4,-35*,15,-1
CC=Cc1ccc2n(c1=O)C[C@H]1[C@H](CO)[C@@H](C(=O)NCc3ccc(F)cc3)N(C)[C@@H]21 (mixture of isomers),0[16.7 µM],.,.,-2,.,-4
SMILES,miR122 inh,FN deposition inh,Vif imaging,rRNA inh HTS,HIV Env fusion,S100A4 inh HTS
O=C(CNc1ccc2ccccc2c1)N/N=C/C=C/c1cccc([N+](=O)[O-])c1,.,1,-3,-15*,0,-1
COc1ccc(C(C#N)=C2C=C(Cl)C(=NO)C=C2Cl)cc1,.,-2,-7,-19*,-1,-1
Cc1ccc(C(=O)Nc2ccc(CC(=O)O)cc2)o1,26,-6,15,.,-19,.
COc1ccc(NC2=C(C(C)=O)C(c3ccccc3)C(C(C)=O)C(C)(O)C2)cc1 (stereo unspecified),.,-4,7,-27*,-7,-9
CCOc1ccccc1NC(=O)c1csc(C)c1C,.,-1,.,-31*,-21,3
Cc1ccccc1-c1ccc([C@@H]2[C@H]3CN(S(C)(=O)=O)CCCCN3[C@H]2CO)cc1,18[16.7 µM],.,.,3,.,7
CC(C)CNC(=O)c1ccccc1NC(=O)c1ccccc1N(C)S(=O)(=O)c1ccccc1,11,-9,-2,-21,78*,-2
CN(C)c1ccc(O)c2c1CC1CC3[C@@H](N(C)C)C(=O)C(C(N)=O)=C(O)[C@]3(O)C(=O)C1=C2O (stereo partly specified),-19,2,-3,-56,73*,-12
CC(=O)C1=C(C)OC(N)=C(C#N)C1c1cccc2ccccc12 (stereo unspecified),.,2,15,-9,7,-1
CC(=O)Nc1ccc2c(c1)C(=Nc1ccc(C)cc1)c1ccccc1-2,9,.,-3,-22*,-63,-5
Cc1ccc(-c2c[n+]3c(n2-c2ccccc2)SCC3)cc1,-1,-10,-2,.,59*,4
COc1ccccc1OCC(=O)Nc1ccc(S(=O)(=O)N2CCCC2)cc1,-3,5,76*,-11,-11,1
COc1ccccc1NC(=S)Nc1cccc2cnccc12,.,-9,2,0,58*,-4
COC(=O)[C@]12C[C@H](CC(=O)NCc3cccs3)C(=O)N(CCc3ccc(OC)c(OC)c3)C1=C[C@H](C(C)(C)C)O[C@@H]2C,.,8,.,4,22,3
CC(C)(C)NC(=O)C1C(c2ccc(C(F)(F)F)cc2)=Nc2ccccc2N1C(=O)c1cccc(C(F)(F)F)c1 (stereo unspecified),.,2,.,.,67*,4
CC(C)[C@H]1COCc2cn(nn2)CC[C@@H](Cc2ccc(Cl)cc2)C(=O)N1,.,3,.,0,.,.
CO[C@@H]1CN(C)C(=O)c2ccc(NC(=O)C3CC3)cc2OC[C@H](C)N(C(=O)NC(C)C)C[C@H]1C,.,4,.,0,.,2
C[C@@H]1CN([C@H](C)CO)C(=O)c2cc(N(C)C)ccc2O[C@@H]1CN(C)S(=O)(=O)c1ccc(Cl)cc1,98*[16.7 µM],.,.,-3,.,3
O=[N+]([O-])c1cc(-c2ccc(/C=N\n3cnnc3)o2)cc([N+](=O)[O-])c1,.,-2,121*,1,7,-14
O=C(O)c1cc([N+](=O)[O-])ccc1Nc1ccccc1,3,0,5,-34*,.,2
Cc1cccc(-c2cc(NC=O)c3ncc(-c4cccc(C(=O)N(C)C)c4)n3c2)c1,.,7,-4,0,-20,1
